Screens deposited in PubChem BioAssay by Sanford-Burnham Center for Chemical Genomics.
Compounds with a hit are over-represented: about 1.9% of the library has one in this group of screens.
SUMO1-SIM PPI – alters human SUMO1 binding to SIM partners; P63165; inhibition, % at 20 µM; SUMO1 binding to a labelled peptide, TR-FRET, 1 h; AID 602429; hit rate 0.33% among 360,000; in the data active = inhibition above about 37%
Target sequence (P63165 whole entry, looked up): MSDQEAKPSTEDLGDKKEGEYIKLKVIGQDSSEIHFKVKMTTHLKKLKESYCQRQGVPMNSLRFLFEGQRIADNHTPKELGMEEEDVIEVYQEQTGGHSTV
Scp1 inh – blocks human Scp-1 phosphatase activity. Q9GZU7. Recombinant Scp1, phosphopeptide, malachite green phosphate absorbance. inhibition, % at 20 µM. hit rate 0.88% among 340,000;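 active = inhibition above about 50% at 20 µM, limit read from the data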;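 also: plate controls were DMSO wells with enzyme for no effect and wells lacking enzyme for full effect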
Target sequence (Q9GZU7 76-261 limits assumed): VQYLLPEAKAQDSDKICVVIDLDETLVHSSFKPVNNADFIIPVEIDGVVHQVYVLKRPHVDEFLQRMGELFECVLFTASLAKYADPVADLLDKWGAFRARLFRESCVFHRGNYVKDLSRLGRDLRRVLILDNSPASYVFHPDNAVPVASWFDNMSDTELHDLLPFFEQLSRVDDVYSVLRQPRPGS
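System: truncated SCP-1 phosphatase (76-261aa); medium: Tris acetate buffer pH 5.5 with MgCl2 and Tween-20; incubation: 45 min room-temperature reaction, 5 min colour, 30 min stabiliser; compound: single 20 µM dose, 1% DMSO; reagent: Phosphorylated 17-residue peptide substrate; read-out: % inhibition at 20 µM; technique: colorimetric free-phosphate detection, absorbance 630 nm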
STEP block – blocks human striatal-enriched tyrosine phosphatase. inhibition, % at 20 µM. P54829. hit rate 0.25% among 360,000. recombinant STEP, OMFP fluorogenic substrate, fluorescence;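 active = inhibition at 20 µM, scaled per plate between control wells, above about 37%, limit read from the data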;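 also: 0% = DMSO with enzyme and substrate and 100% = substrate only without enzyme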
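System: STEP phosphatase, cell-free reaction; Buffer or medium: Bis-Tris pH 6.0 buffer with DTT, detergent; Incubation: 20 min at room temperature, dark; Measured by: fluorescence, 480/540 nm.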
LMPTP inh – blocks human LMPTP phosphatase | P24666 | recombinant LMPTP-A, OMFP fluorogenic substrate, fluorescence intensity | inhibition, % at 20 µM | hit rate 0.22% among 360,000 | AID 651560;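 active = compounds that cut the enzyme signal by at least half of the control window in the single-dose screen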;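 also: plate controls were DMSO wells with enzyme plus substrate for no effect and substrate without enzyme for full effect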
Target sequence (P24666 whole entry, looked up): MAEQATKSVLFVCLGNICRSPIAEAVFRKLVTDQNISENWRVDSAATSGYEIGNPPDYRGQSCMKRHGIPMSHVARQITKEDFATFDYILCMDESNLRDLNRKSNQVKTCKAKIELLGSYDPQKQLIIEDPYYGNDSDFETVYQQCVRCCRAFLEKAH
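Material: LMPTP-A; amount: 0.625 nM enzyme; doses: single 20 µM dose; times: reaction 50 min, room temperature, dark; technique: fluorescence intensity of OMFP turnover product; benchmarks: no-enzyme and uninhibited controls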
FAS TE block – inhibitors of human fatty acid synthase thioesterase domain. P49327. recombinant FAS-TE, OMFH fluorogenic substrate, fluorescence endpoint. inhibition, % at 15 µM. hit rate 0.67% among 360,000;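 active = compounds whose normalised, plate-corrected inhibition of enzyme fluorescence in the single-dose primary screen is 50% or more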;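 also: 0% = DMSO with enzyme and 100% = substrate without enzyme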
* marks the source's active call; other numbers are inactive results; · = no result given; ! = a repeat was not active.

SMILES	SUMO1-SIM PPI	Scp1 inh	STEP block	LMPTP inh	FAS TE block
Nc1ccc(NC(=O)c2ccc(C(=O)Nc3ccc(N)cc3)cc2)cc1	59*	-10	39	6	-3
CCn1c(SCC(=O)c2ccc(C)cc2)nnc1-c1ccoc1C	0	-3	-1	0	0
Cc1cccc([C@@H]2[C@@H]3C(=O)N(Cc4ccccc4)C(=O)[C@@H]3[C@]3(Cc4ccc(Cl)cc4)C(=O)N(c4ccc(Br)cc4)C(=O)N23)c1	2	-14	-3	2	90*
S=C(c1ccc(Cl)cc1)N1CCN(Cc2ccccc2)CC1	-2	-5	2	1	14
Cn1c(=NC(=O)C2CCN(S(=O)(=O)c3cccs3)CC2)sc2ccccc21	43*!	-1	0	1	13
COCC(C)OC(=O)c1c(N)n(CC(C)C)c2nc3ccccc3nc12 (configuration not stated)	41*	5	3	20	-5
CN(CCNC(=O)c1cc2c(=O)n(C)c3ccccc3c2n1C)Cc1ccccc1	5	-16	0	0	-1
CCc1nnc(NS(=O)(=O)c2ccc(NC(=S)NC(=O)/C=C/c3ccc(C(C)C)cc3)cc2)s1	27	-10	0	4	51*
C(=C\c1ccco1)/c1ccc2ccccc2n1	9	-7	5	57*	-3
COc1ccc(NC(=O)Cn2ncc(Cl)c(Cl)c2=O)cc1S(=O)(=O)N1CCOCC1	0	99*	4	5	0
O=C(N/N=C/c1ccco1)c1cccc(N2CCCC2=O)c1	-5	12	2	-1	-11
CCOC(=O)C(CC)c1cc2n(c(=O)c1C#N)CCC21OCCO1 (configuration not stated)	1	·	0	-2	-1
O=C(Nc1nccs1)c1cc(-c2ccccn2)nc2c(Cl)cccc12	53*	-5	0	0	4
CCOC(=O)c1cnc(SSc2ncc(C(=O)OCC)c(N)n2)nc1N	-2	4	-3	78*	-2
NS(=O)(=O)c1ccc(CNC(=O)c2ccc(NS(=O)(=O)c3ccc4[nH]c(=O)[nH]c4c3)cc2)cc1	2	-3	-1	-1	-6
COc1cc(/C=N/NC(=O)c2ccncc2)ccc1OCC(=O)Nc1ccccc1	-7	5	-4	1	-4
CCOc1ccccc1CNC(=O)C1CCCN(c2nnc(C)c3c(C)n(-c4ccccc4)nc23)C1 (configuration not stated)	47*	6	-2	6	-3
Cc1ccc(N2C(=O)C3C(C2=O)N2C(c4cccs4)C4C(=O)N(c5ccc(C)cc5)C(=O)C4N2C3c2cccs2)cc1 (configuration not stated)	-1	-10	2	1	84*
CCC(=O)Nc1ccc2nc3c(=O)[nH]c(=S)[nH]c3nc2c1	-3	67*	6	6	-2
COC(=O)c1ccc(NC(=O)CCS(=O)(=O)c2ccc3c(c2)NC(=O)C(C)S3)cc1 (configuration not stated)	6	1	0	1	-1
Cc1ccc(S(=O)(=O)c2c(C)cc(C)[nH]c2=O)cc1	0	-10	-2	0	0
CCC(=O)Nc1nonc1-c1nc2ccccc2n1Cc1ccc(Cl)c(Cl)c1	·	56*	·	·	·
Cc1ncc(CO)c(/C=N/NC(=S)Nc2ccc(Cl)c(Cl)c2)c1O	6	-6	0	3	12
C[C@H]1[C@@H](Cc2cc(Cl)cc(Cl)c2)N(c2ccccc2)c2ccccc2CN1Cc1ccccc1	-5	·	·	1	·
COC(=O)c1sc(NC(=S)NC(=O)c2ccccc2F)nc1C	-4	-5	4	73*	-6
SMILES	SUMO1-SIM PPI	Scp1 inh	STEP block	LMPTP inh	FAS TE block
N#Cc1ccc(-c2c(-c3ccccc3)ncc3cc(F)ccc23)cc1	-2	5	1	1	25
CCN(CC)C(=S)Sc1c(-c2ccccc2)c2cc(Cl)ccc2[nH]c1=O	-4	-2	12	3	12
N#Cc1cccc(C2CC(OCCF)=CC(=O)O2)c1 (configuration not stated)	3	·	·	-1	·
CC1(C)Cc2c(C#N)c(N3CCN(C(=O)c4ccco4)CC3)nc(-c3ccco3)c2CS1	4	56*	-8	0	-9
CSc1ccc(C(O)c2ncc(-c3ccccc3F)[nH]2)cc1 (configuration not stated)	0	·	0	1	-5
CN(C)c1ccc(Cc2cc3c(O)ccc(O)c3cc(Cc3ccc(N(C)C)cc3)c2=O)cc1	42*	30	7	50	9
CCN(CC)S(=O)(=O)c1ccc(NC(=O)C2CC(=O)N(c3ccc4c(c3)OCCO4)C2)cc1 (configuration not stated)	1	-2	0	0	-4
COc1ccccc1C(=O)Nc1c2c(nn1-c1ccc([N+](=O)[O-])cc1)CS(=O)(=O)C2	-4	-4	0	-1	0
COC(=O)C[C@@H]1CC[C@H](NC(=O)Nc2ccc(OC)cc2)[C@@H](CO)O1	-3	·	·	-2	·
O=c1oc(Cl)c(Cl)c2ccccc12	4	5	-2	-2	92*
O=[N+]([O-])c1cc(CN2CCCC2)c2cccnc2c1O	1	35	9	74*	-3
CCCn1nc(NC(=O)c2ccccn2)c2cc3cc(C)ccc3nc21	-1	-2	-2	1	4
COc1cc2c(=O)[nH]c3cc([N+](=O)[O-])ccc3c2cc1[N+](=O)[O-]	99*	·	3	38	9
COc1ccc(C/C(N)=N/OC(=O)CCc2ccccc2)cc1	-4	-7	0	0	1
O=C(O)c1cccc(Nc2nc(-c3ccc([N+](=O)[O-])cc3)nc3ccccc23)c1	-1	41	13	52*	28
COc1ccc2[nH]c(O)c(N=NC(=O)c3ccc(NS(=O)(=O)c4cccs4)cc3)c2c1	10	24	3	5	-17
COC(=O)CCCCCN1C(=O)NC(C2CC2)C(C(=O)OCc2ccccc2)=C1C (configuration not stated)	3	-8	-1	0	-1
O=C1[C@H]2[C@@H](c3ccc(Cl)cc3)N3C(=O)N(c4cccc(Br)c4)C(=O)[C@@]3(Cc3ccc(Cl)cc3)[C@H]2C(=O)N1C1CCCCC1	-1	-11	2	3	91*
CC(C)c1ccc(NC(=O)C(c2ccccc2)N2CCOCC2)cc1 (configuration not stated)	8	-6	-1	50*	1
COc1cc(NC(=O)CNC(=O)Cn2cnc3sc(C)c(C)c3c2=O)cc(OC)c1OC	2	·	-2	-1	-1
CC(=O)NC(c1ccccc1)c1nc(-c2ccc(Cl)cc2)cs1 (configuration not stated)	-2	·	0	1	3
COc1ccccc1CN1CC(C(=O)NCCN2CCNC2=O)CCC1=O (configuration not stated)	2	11	-4	-1	-5
COc1ccc(Cl)cc1-c1cc(C(=O)Nc2ccc(C(C)(C)C)cc2)[nH]n1	4	·	-5	1	20
O=C(N/N=C/c1ccccn1)c1ccc(N/N=C/c2ccccn2)cc1	-1	-1	-2	-1	-8
Oc1c(N=Nc2nn[nH]n2)ccc2ccccc12	50*	·	3	9	16
O=c1cc(-c2ccc(O)cc2)oc2c1ccc1ccccc12	90*	15	22	54*	-2
